“Also recorded” adds a separate entry of the source.
What was measured:
[1] = Pharmacokinetic study after single IV injection; type: in vivo, male Sprague–Dawley rats
[2] = Solubility of the isolated solid; type: physicochemical; conditions: light yellow solid
[3] = In vitro release of; type: physicochemical; conditions: for accumulated amount of released (dach)Pt(II): pH 7.4, 37°C
Summary of the method: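 Conjugate solution (2 mg/mL) was dialysed in cellulose tubing (MWCO 2,000 Da) against phosphate buffer at pH 5.4 or 7.4, at 37°C with stirring at 100 rpm under sink conditions. Dialysate was sampled at set times over 10 days. Released Pt was measured by ICP-MS and expressed as cumulative % of total loaded (dach)Pt.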

[4] = Particle size distribution by dynamic light scattering; type: physicochemical; conditions: hydrodynamic size
[5] = Lower critical solution temperature; type: physicochemical
[6] = Clearance study of Cy5.5-labeled PP from major organs by ex vivo imaging; type: in vivo, BALB/C nude mice; conditions: Cy5.5-labeled PP 300 mg/kg IV, mice without tumor, postinjection
Summary of the method: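 Tumour-free BALB/C nude mice (n=30; 5 weeks, 15–20 g; acclimatised 4 days) received the Cy5.5-labelled conjugate at 300 mg/kg IV via the tail vein. Mice were killed at short intervals during week 1, then weekly. Dissected organs were imaged by CCD camera through a 680–720 nm Cy5.5 filter until each organ's intensity fell below that of a blank organ.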

[7] = Bioimaging of Pt in mouse kidney by laser ablation ICP-MS; type: in vivo; conditions: listed as PP
Summary of the method: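 Mouse kidneys were dissected at 2, 12 and 24 h after IV injection, following the biodistribution procedure. Reference drug was dosed to match on (dach)Pt content. Kidneys were cryostat-sectioned at 100 μm and dried at room temperature. Pt was mapped by femtosecond laser ablation ICP-MS.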

[8] = test system: non-small-cell lung carcinoma A549 cells; experiment: Biodistribution of Cy5.5-labeled PP by ex vivo imaging in tumor-bearing mice; parameters: species or system BALB/C nude mice; conditions: Cy5.5-labeled PP 60 mg/kg IV
Summary of the method: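 BALB/C nude mice (5 weeks, 15–20 g) were acclimatised for 4 days. A549 cells (1×10^7 in serum-free RPMI 1640) were injected s.c. into the right flank. After 2 weeks, with tumours at 250–300 mm3, mice received the Cy5.5-labelled conjugate (60 mg/kg in saline) IV via the tail vein. Mice were killed at 12, 24, 48 and 72 h, with blood taken by cardiac puncture. Tumour, muscle, liver, kidney, spleen, lung and blood were imaged by CCD camera through a 680–720 nm Cy5.5 emission filter.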

[9] = test system: gastric tumor cell line (MKN-28); experiment: Nude mouse xenograft trial; type: in vivo, BALB/C nude mice
Summary of the method: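 MKN-28 xenografts were grown in BALB/C nude mice (5 weeks, 15–20 g). Test and reference drugs were dosed to equal (dach)Pt content, at 8 mg (dach)Pt/kg, and reference drug was also given at 16 mg (dach)Pt/kg. Tumour growth and body weight were monitored.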

[10] = Critical aggregation concentration by fluorescence pyrene method; type: physicochemical; conditions: in saline
[11] = test system: male ICR mice; experiment: Acute toxicity study; type: in vivo

Compound: O=C1[O][Pt]2([NH][C@@H]3CCCC[C@H]3[NH]2)[O]C1=O [Oxaliplatin, oxaliplatin, reference compound]
- AUC ([1]; single IV 1 mg (dach)Pt/kg, male rats, listed as OX): 2,320.4 ng h/mL

Compound: [NP(MPEG550)(AE)(AA)Pt(dach)]n [Polyplatin]
- solubility [2]: soluble in water and polar organic solvents
- accumulated amount of platinum released ([3]; pH 5.4, 37°C, 10 days): 98%
- accumulated amount of released (dach)Pt(II) ([3]; 24 hours): 18%
- accumulated amount of released (dach)Pt(II) ([3]; 10 days): 72%
- mean diameter [4]: 55.1 nm
- Lower critical solution temperature (LCST) ([5]; 5% solution): higher than 100 °C
- Lower critical solution temperature (LCST) ([5]; given with the synthesis): > 100 °C
- time to clearance from all the major organs including the liver [6]: about 4 weeks
- excretion of platinum from kidney ([7]; 12 and 24 hours postinjection): more rapidly excreted than monomeric OX
- platinum distribution/accumulation in kidney ([7]; 2 hours postinjection, same dose based on (dach)Pt content): accumulates much less in kidney; also recorded: much less and relatively homogeneous distribution; also recorded: accumulated much less in the kidney
- clearance time relative to OX ([1]; PP (6.3 mL/h) compared with OX (116.36 mL/h)): about 18 times
- half-life of the β phase relative to OX ([1]; PP compared with OX, rats): more than twice longer
- t1/2 β ([1]; single IV 1 mg (dach)Pt/kg, male rats, listed as PP): 13.3 h
- plasma concentration course (fluorescence) ([8]; 12 to 72 hours postinjection): decrease slowly
- tumor accumulation / tumor selectivity ([8]; A549 tumor-bearing mice, EPR effect, listed as PP): high tumor selectivity
- time of maximum concentration in tumor ([8]; A549 tumor-bearing mice, postinjection): 48 h
- tumor-to-tissue ratio, maximum value ([8]; at 48 hours postinjection): 12
- antitumor activity ([9]; 8 mg (dach)Pt/kg IV on days 1, 5, 9, MKN-28 xenograft): comparable to OX
- death of test mice ([9]; 16 mg (dach)Pt/kg IV, MKN-28 xenograft): without any death
- antitumor efficacy compared with OX, overall ([9]; MKN-28 xenograft, listed as PP): remarkably higher antitumor activity
- systemic toxicity compared with OX ([9]; MKN-28 xenograft, listed as PP): lower systemic toxicity; also recorded: low systemic toxicity
- antitumor activity ([9]; double dose of 16 mg (dach)Pt/kg IV on days 1, 5, 9, MKN-28 xenograft, listed as PP): much better activity
- body weight changes ([9]; low and high doses, during the drug injection period (days 1, 5, and 9)): nearly no body weight changes
- critical aggregation concentration (CAC) [10]: 18.5 mg/L
- critical aggregation concentration (CAC) ([10]; unit as printed in b33): 18.5 mg/L
- body weight change depending on the dose ([11]; 5, 50, 300 and 2,000 mg/kg IV, 14 days): no considerable difference in body weight change
- LD50 ([11]; IV in saline, ICR mice, 14 days observation): more than 2000 mg/kg
